From ChEMBL document CHEMBL5724801, “EUbOPEN Chemogenomics Library - Multiplex” (2024)
“And” between values parts separate entries of the source, which are not always exact repeats. Equal entries are not always repeated.

Key:
Fibroblast = experiment: Multiplex assay against human fibroblast; type: toxicity, cell-based
Procedure, shortened: (§1)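 Live cells were stained at seeding with Hoechst33342, BioTracker Green Microtubule Cytoskeleton Dye, MitoTracker Red and Annexin V Alexa Fluor 680, then imaged on a CQ1 microscope at 37°C and 5% CO2 after compound addition. CellPathfinder machine-learning gating split cells into Hoechst high-intensity objects or normal cells. Normal cells were split into healthy, pyknosed or fragmented nuclei, and pyknosed cells into mitotic or apoptotic. Tubulin, mitochondrial-mass and membrane-permeability phenotypes are per cents of healthy-nucleus cells.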

HEK-293T = experiment: Multiplex assay against HEK293T; type: toxicity, cell-based; settings: human; procedure, shortened: as §1
[1] = 12 h, 1 µM, compound concentration 1 uM
[2] = 12 h, 10 µM, compound concentration 10 uM
[3] = 24 h, 1 µM, compound concentration 1 uM
[4] = 24 h, 10 µM, compound concentration 10 uM
[5] = 48 h, 1 µM, compound concentration 1 uM
[6] = 48 h, 10 µM, compound concentration 10 uM

Cl.Clc1ccc2nsnc2c1NC1=NCCN1 [TIZANIDINE HYDROCHLORIDE]
Population Apoptotic (%) (Fibroblast; [1]): 38% and 33%
Population Fragmented Nuclei (%) (Fibroblast; [1]): 10% and 24%
Population Healthy Nuclei (%) (Fibroblast; [1]): 72% and 49%
Population Hoechst High Intensity Objects (%) (Fibroblast; [1]): 3% and 4%
Population Membrane Permeable-Phenotype (%) (Fibroblast; [1]): 0% and 5%
Population Mitochondria Different-Phenotype (%) (Fibroblast; [1]): 4% and 5%
Population Mitotic Cells (%) (Fibroblast; [1]): 61% and 66%
Population Normal (%) (Fibroblast; [1]): 96% and 95%
Population Pyknosed Nuclei (%) (Fibroblast; [1]): 17% and 25%
Population Tubulin-Different-Phenotype (%) (Fibroblast; [1]): 21% and 50%
Total Cell Count (Fibroblast; [1]): 155 and 182
Population Apoptotic (%) (Fibroblast; [2]): 36% and 21%
Population Fragmented Nuclei (%) (Fibroblast; [2]): 18% and 24%
Population Healthy Nuclei (%) (Fibroblast; [2]): 60% and 45%
Population Hoechst High Intensity Objects (%) (Fibroblast; [2]): 4%
Population Membrane Permeable-Phenotype (%) (Fibroblast; [2]): 0% and 7%
Population Mitochondria Different-Phenotype (%) (Fibroblast; [2]): 8% and 7%
Population Mitotic Cells (%) (Fibroblast; [2]): 64% and 78%
Population Normal (%) (Fibroblast; [2]): 95%
Population Pyknosed Nuclei (%) (Fibroblast; [2]): 20% and 29%
Population Tubulin-Different-Phenotype (%) (Fibroblast; [2]): 29% and 33%
Total Cell Count (Fibroblast; [2]): 129 and 143
Population Apoptotic (%) (Fibroblast; [3]): 52% and 42%
Population Healthy Nuclei (%) (Fibroblast; [3]): 76% and 49%
Population Hoechst High Intensity Objects (%) (Fibroblast; [3]): 2% and 4%
Population Membrane Permeable-Phenotype (%) (Fibroblast; [3]): 0% and 9%
Population Mitochondria Different-Phenotype (%) (Fibroblast; [3]): 0% and 4%
Population Mitotic Cells (%) (Fibroblast; [3]): 47% and 57%
Population Normal (%) (Fibroblast; [3]): 97% and 95%
Population Pyknosed Nuclei (%) (Fibroblast; [3]): 16% and 24%
Total Cell Count (Fibroblast; [3]): 146 and 182
Population Apoptotic (%) (Fibroblast; [4]): 45% and 47%
Population Fragmented Nuclei (%) (Fibroblast; [4]): 19%
Population Healthy Nuclei (%) (Fibroblast; [4]): 60% and 48%
Population Hoechst High Intensity Objects (%) (Fibroblast; [4]): 1% and 2%
Population Membrane Permeable-Phenotype (%) (Fibroblast; [4]): 0% and 9%
Population Mitochondria Different-Phenotype (%) (Fibroblast; [4]): 5% and 6%
Population Mitotic Cells (%) (Fibroblast; [4]): 54% and 52%
Population Normal (%) (Fibroblast; [4]): 98% and 97%
Population Pyknosed Nuclei (%) (Fibroblast; [4]): 20% and 32%
Population Tubulin-Different-Phenotype (%) (Fibroblast; [4]): 20% and 34%
Total Cell Count (Fibroblast; [4]): 122 and 135
Population Apoptotic (%) (Fibroblast; [5]): 47% and 55%
Population Fragmented Nuclei (%) (Fibroblast; [5]): 17% and 29%
Population Healthy Nuclei (%) (Fibroblast; [5]): 71% and 47%
Population Hoechst High Intensity Objects (%) (Fibroblast; [5]): 2% and 6%
Population Membrane Permeable-Phenotype (%) (Fibroblast; [5]): 2% and 6%
Population Mitochondria Different-Phenotype (%) (Fibroblast; [5]): 1% and 8%
Population Mitotic Cells (%) (Fibroblast; [5]): 52% and 44%
Population Normal (%) (Fibroblast; [5]): 97% and 93%
Population Pyknosed Nuclei (%) (Fibroblast; [5]): 10% and 23%
Population Tubulin-Different-Phenotype (%) (Fibroblast; [5]): 19% and 56%
Total Cell Count (Fibroblast; [5]): 167 and 166
Population Apoptotic (%) (Fibroblast; [6]): 69% and 63%
Population Fragmented Nuclei (%) (Fibroblast; [6]): 26% and 35%
Population Healthy Nuclei (%) (Fibroblast; [6]): 56% and 42%
Population Hoechst High Intensity Objects (%) (Fibroblast; [6]): 2%
Population Membrane Permeable-Phenotype (%) (Fibroblast; [6]): 0% and 6%
Population Mitochondria Different-Phenotype (%) (Fibroblast; [6]): 5% and 11%
Population Mitotic Cells (%) (Fibroblast; [6]): 30% and 36%
Population Normal (%) (Fibroblast; [6]): 97%
Population Pyknosed Nuclei (%) (Fibroblast; [6]): 17% and 21%
Population Tubulin-Different-Phenotype (%) (Fibroblast; [6]): 26% and 44%
Total Cell Count (Fibroblast; [6]): 133 and 141
Population Apoptotic (%) (HEK-293T; [1]): 39% and 44%
Population Fragmented Nuclei (%) (HEK-293T; [1]): 9% and 2%
Population Healthy Nuclei (%) (HEK-293T; [1]): 80% and 83%
Population Hoechst High Intensity Objects (%) (HEK-293T; [1]): 8% and 9%
Population Membrane Permeable-Phenotype (%) (HEK-293T; [1]): 0%
Population Mitochondria Different-Phenotype (%) (HEK-293T; [1]): 36% and 62%
Population Mitotic Cells (%) (HEK-293T; [1]): 60% and 55%
Population Normal (%) (HEK-293T; [1]): 91% and 90%
Population Pyknosed Nuclei (%) (HEK-293T; [1]): 9% and 13%
Population Tubulin-Different-Phenotype (%) (HEK-293T; [1]): 26% and 20%
Total Cell Count (HEK-293T; [1]): 474 and 373
Population Apoptotic (%) (HEK-293T; [2]): 30% and 46%
Population Fragmented Nuclei (%) (HEK-293T; [2]): 9% and 7%
Population Healthy Nuclei (%) (HEK-293T; [2]): 80% and 79%
Population Hoechst High Intensity Objects (%) (HEK-293T; [2]): 6% and 4%
Population Membrane Permeable-Phenotype (%) (HEK-293T; [2]): 0%
Population Mitochondria Different-Phenotype (%) (HEK-293T; [2]): 45% and 67%
Population Mitotic Cells (%) (HEK-293T; [2]): 70% and 53%
Population Normal (%) (HEK-293T; [2]): 93% and 95%
Population Pyknosed Nuclei (%) (HEK-293T; [2]): 9% and 13%
Population Tubulin-Different-Phenotype (%) (HEK-293T; [2]): 32% and 27%
Total Cell Count (HEK-293T; [2]): 450 and 343
Population Apoptotic (%) (HEK-293T; [3]): 32% and 45%
Population Fragmented Nuclei (%) (HEK-293T; [3]): 11% and 10%
Population Healthy Nuclei (%) (HEK-293T; [3]): 79% and 80%
Population Hoechst High Intensity Objects (%) (HEK-293T; [3]): 4% and 5%
Population Membrane Permeable-Phenotype (%) (HEK-293T; [3]): 0%
Population Mitochondria Different-Phenotype (%) (HEK-293T; [3]): 20% and 38%
Population Mitotic Cells (%) (HEK-293T; [3]): 67% and 54%
Population Normal (%) (HEK-293T; [3]): 95% and 94%
Population Pyknosed Nuclei (%) (HEK-293T; [3]): 8%
Population Tubulin-Different-Phenotype (%) (HEK-293T; [3]): 17% and 15%
